Assay results taken from ChEMBL document CHEMBL4043300, “2 H-1,2,3-Triazole-Based Dipeptidyl Nitriles: Potent, Selective, and Trypanocidal Rhodesain Inhibitors by Structure-Based Design” (J Med Chem, 2018).
In brackets after ≈: the same amount, converted by molar mass.

Legend:
[1] = system: Trypanosoma brucei rhodesiense; experiment: Antitrypanosomal activity against bloodstream form of Trypanosoma brucei rhodesiense STIB 900 assessed as parasite growth inhibition after 72 hrs by Alamar blue assay; format: functional; details: STIB 900, 72 h
In short: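 Standard 72 h growth-inhibition assay with STIB 900 bloodstream trypomastigotes and Alamar Blue read-out. Value is the mean of at least 2 measurements.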

Cytochrome P450 2D6 = Cytochrome P450 2D6 (Homo sapiens, UniProt P10635); experiment: Inhibition of CYP2D6 in human liver microsomes using AMMC as substrate by fluorescence assay; format: ADME
In short: (§1)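 Human liver microsomes with CYP-selective substrate metabolism reactions for 2C9, 2D6 and 3A4.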

[2] = Half life in C57BL/6J mouse at 1.5 mg/kg, iv as bolus dose by LC-MS/MS analysis; format: ADME, organism-based; details: in vivo
In short: (§2)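 Mice given single i.v. dose in N-methylpyrrolidinone / 40% (v/v) aqueous hydroxypropyl-γ-cyclodextrin (30/70 v/v). Blood into K₂EDTA at 5 min, 15 min, 30 min, 1, 2, 4, 8 h, sublingually or by terminal cardiac puncture under isoflurane. Plasma spun at 3000 × g, 5 min, 4 °C, stored at -20 °C. Plasma levels by LC–MS/MS; parameters by non-compartmental analysis.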

[3] = Solubility of the compound at pH 6.5 by LYSA; format: physicochemical; details: buffer
In short: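 Lyophilization solubility assay at pH 6.5.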

L6 = experiment: Cytotoxicity against rat L6 cells after 72 hrs by Alamar blue assay; format: cell-based; details: L6, 72 h
In short: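 Rat skeletal myoblast L6 cells in an Alamar Blue growth-inhibition assay. Value is the mean of at least 2 measurements.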

[4] = Octanol-water intrinsic distribution co-efficient, log D of the compound at 100 uM at pH 7.4 after 16 to 22 hrs by CAMDIS assay; format: physicochemical
In short: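 Octanol/aqueous buffer (pH 7.4) intrinsic distribution coefficient measured in the CAMDIS carrier-mediated distribution system.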

Cytochrome P450 3A4 = Cytochrome P450 3A4 (Homo sapiens, UniProt P08684); experiment: Inhibition of CYP3A4 in human liver microsomes using DBF as substrate by fluorescence assay; format: ADME; in short: as §1
[5] = Unbound fraction in human plasma; format: ADME, cell-free
[6] = Intrinsic clearance in human liver microsomes at 2 uM after 30 mins in presence of NADPH by LC-MS/MS method; format: ADME, microsome; details: read-out: CLH
Cytochrome P450 2C9 = Cytochrome P450 2C9 (Homo sapiens, UniProt P11712); experiment: Inhibition of CYP2C9 in human liver microsomes using MFC as substrate by fluorescence assay; format: ADME; in short: as §1
[7] = Intrinsic clearance in mouse liver microsomes at 2 uM after 30 mins in presence of NADPH by LC-MS/MS method; format: ADME, microsome; details: read-out: CLH
[8] = system: Trypanosoma brucei rhodesiense; experiment: Antitrypanosomal activity against bloodstream form of Trypanosoma brucei rhodesiense STIB 900 infected in NMRI mouse assessed as reduction of parasitemia at 50 mg/kg, po administered for 3 consecutive days starting 1 day post infection measured at 24 hrs post last dose relative to control; format: functional; parameters: scale not given: the % may be the effect or the level left
In short: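 Female mice infected with STIB900 were dosed orally at 50 mg/kg/day on three consecutive days, starting 1 day post-infection. Compound was in 100% DMSO diluted 10-fold in distilled water, given at 0.1 mL/10 g. Tail-blood parasitaemia was measured 24 h after the last dose versus 4 untreated infected controls. Values are means of 2 mice.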

Procathepsin L = Procathepsin L (Homo sapiens, UniProt P07711); experiment: Inhibition of human CatL using Cbz-Phe-Arg-AMC as substrate measured over 30 mins by fluorimetric method
In short: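 Human cathepsin L in a fluorimetric assay in 50 mM Tris pH 6.5, 5 mM EDTA, 200 mM NaCl, 0.005% Brij35 at 25 °C. Ki was calculated from IC50 by Cheng-Prusoff. Value is the average of two measurements, each in duplicate.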

[9] = Selectivity index, ratio of Ki for human CatL to Ki for Trypanosoma brucei rhodesiense rhodesain
In short: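 Ki(hCatL)/Ki(RD). Fluorimetric assays at 25 °C: RD in 50 mM sodium acetate pH 5.5; hCatL in 50 mM Tris pH 6.5; both buffers with 5 mM EDTA, 200 mM NaCl, 0.005% Brij35. Ki derived from IC50 by Cheng-Prusoff. Each value is the mean of two measurements, each done in duplicate.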

[10] = Volume of distribution at steady state in C57BL/6J mouse at 1.5 mg/kg, iv as bolus dose by LC-MS/MS analysis; format: ADME, organism-based; details: in vivo, read-out: Vdss; in short: as §2
Rhodesain = Rhodesain (Trypanosoma brucei rhodesiense, UniProt Q95PM0); experiment: Inhibition of Trypanosoma brucei rhodesiense rhodesain using Cbz-Phe-Arg-AMC as substrate by fluorimetric method
In short: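 Fluorescence-based assay run at 25 °C in 50 mM sodium acetate pH 5.5 with 5 mM EDTA, 200 mM NaCl and 0.005% Brij35. IC50 values were converted to Ki with the Cheng-Prusoff equation. Values are the average of two measurements, each done in duplicate.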

[11] = Permeability of the compound after 15 hrs by PAMPA; format: physicochemical; details: read-out: permeability
[12] = Clearance in C57BL/6J mouse at 1.5 mg/kg, iv as bolus dose by LC-MS/MS analysis; format: ADME, organism-based; details: in vivo; in short: as §2
[13] = Selectivity index, ratio of IC50 for rat L6 cells to IC50 for bloodstream form of Trypanosoma brucei rhodesiense STIB 900; format: toxicity; details: read-out: Ratio IC50
In short: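 Ratio of L-6 rat skeletal myoblast IC50 to T. b. rhodesiense STIB 900 bloodstream trypomastigote IC50, both from Alamar Blue growth-inhibition assays. Each IC50 is the mean of at least 2 measurements.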

[14] = Volume of distribution at steady state in C57BL/6J mouse at 1.3 mg/kg, iv as bolus dose by LC-MS/MS analysis; format: ADME, organism-based; details: in vivo, read-out: Vdss
In short: (§3)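 Mice received intravenous compound in N-methylpyrrolidinone / 40% aqueous hydroxypropyl-γ-cyclodextrin (30/70). Blood was drawn into K₂EDTA at 5 min, 15 min, 30 min, 1, 2, 4 and 8 h, and plasma was separated at 3000 × g for 5 min at 4 °C and stored at -20 °C. Plasma levels were measured by LC–MS/MS, and parameters derived by non-compartmental analysis.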

[15] = Clearance in C57BL/6J mouse at 1.3 mg/kg, iv as bolus dose by LC-MS/MS analysis; format: ADME, organism-based; details: in vivo; in short: as §3
[16] = Half life in C57BL/6J mouse at 1.3 mg/kg, iv as bolus dose by LC-MS/MS analysis; format: ADME, organism-based; details: in vivo; in short: as §3
[17] = system: Trypanosoma brucei rhodesiense; experiment: Antitrypanosomal activity against bloodstream form of Trypanosoma brucei rhodesiense STIB 900 assessed as parasite growth inhibition after 48 hrs by Alamar blue assay; format: functional; details: STIB 900, 48 h
In short: (§4)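 Bloodstream STIB 900 trypomastigotes, 1x10⁴ per well, exposed to eleven 3-fold serial dilutions at 37 °C/5% CO₂ for the stated pulse time. Parasites were then pelleted and washed four times, and an aliquot was regrown 72 h drug-free in triplicate plates. Resazurin was added for 2–4 h, fluorescence read at ex 536/em 588 nm, and IC50 taken by linear regression of sigmoidal curves. Melarsoprol served as control.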

[18] = system: Trypanosoma brucei rhodesiense; experiment: Antitrypanosomal activity against bloodstream form of Trypanosoma brucei rhodesiense STIB 900 assessed as parasite growth inhibition after 6 hrs by Alamar blue assay; format: functional; details: STIB 900, 6 h; in short: as §4
[19] = system: Trypanosoma brucei rhodesiense; experiment: Antitrypanosomal activity against bloodstream form of Trypanosoma brucei rhodesiense STIB 900 assessed as parasite growth inhibition after 16 hrs by Alamar blue assay; format: functional; details: STIB 900, 16 h; in short: as §4
[20] = system: Trypanosoma brucei rhodesiense; experiment: Antitrypanosomal activity against bloodstream form of Trypanosoma brucei rhodesiense STIB 900 assessed as parasite growth inhibition after 24 hrs by Alamar blue assay; format: functional; details: STIB 900, 24 h; in short: as §4
[21] = system: Trypanosoma brucei rhodesiense; experiment: Antitrypanosomal activity against bloodstream form of Trypanosoma brucei rhodesiense STIB 900 assessed as parasite growth inhibition after 2 hrs by Alamar blue assay; format: functional; details: STIB 900, 2 h; in short: as §4

Rhodesain, sequence (Q95PM0 whole entry): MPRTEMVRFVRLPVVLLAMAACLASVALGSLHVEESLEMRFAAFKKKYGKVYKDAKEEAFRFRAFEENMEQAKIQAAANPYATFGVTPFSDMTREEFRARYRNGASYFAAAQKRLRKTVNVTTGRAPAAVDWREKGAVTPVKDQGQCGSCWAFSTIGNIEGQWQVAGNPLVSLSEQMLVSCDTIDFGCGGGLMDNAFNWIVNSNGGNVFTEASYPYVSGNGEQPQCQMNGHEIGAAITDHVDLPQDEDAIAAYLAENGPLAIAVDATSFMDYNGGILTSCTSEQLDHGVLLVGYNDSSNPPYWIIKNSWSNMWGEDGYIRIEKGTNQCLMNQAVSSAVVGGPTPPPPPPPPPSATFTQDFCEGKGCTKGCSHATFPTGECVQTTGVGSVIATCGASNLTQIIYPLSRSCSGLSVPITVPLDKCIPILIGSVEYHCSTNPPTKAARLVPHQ
Procathepsin L, sequence (P07711 whole entry): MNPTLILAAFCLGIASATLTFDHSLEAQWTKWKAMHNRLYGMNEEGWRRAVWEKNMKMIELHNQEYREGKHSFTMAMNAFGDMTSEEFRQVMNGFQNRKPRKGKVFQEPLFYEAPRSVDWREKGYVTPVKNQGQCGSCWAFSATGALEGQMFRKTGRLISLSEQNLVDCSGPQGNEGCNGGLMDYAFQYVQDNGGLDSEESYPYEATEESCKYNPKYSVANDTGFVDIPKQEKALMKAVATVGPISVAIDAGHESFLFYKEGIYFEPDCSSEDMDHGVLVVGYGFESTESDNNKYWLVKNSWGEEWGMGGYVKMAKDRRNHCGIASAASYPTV
Cytochrome P450 2D6, sequence (P10635 whole entry): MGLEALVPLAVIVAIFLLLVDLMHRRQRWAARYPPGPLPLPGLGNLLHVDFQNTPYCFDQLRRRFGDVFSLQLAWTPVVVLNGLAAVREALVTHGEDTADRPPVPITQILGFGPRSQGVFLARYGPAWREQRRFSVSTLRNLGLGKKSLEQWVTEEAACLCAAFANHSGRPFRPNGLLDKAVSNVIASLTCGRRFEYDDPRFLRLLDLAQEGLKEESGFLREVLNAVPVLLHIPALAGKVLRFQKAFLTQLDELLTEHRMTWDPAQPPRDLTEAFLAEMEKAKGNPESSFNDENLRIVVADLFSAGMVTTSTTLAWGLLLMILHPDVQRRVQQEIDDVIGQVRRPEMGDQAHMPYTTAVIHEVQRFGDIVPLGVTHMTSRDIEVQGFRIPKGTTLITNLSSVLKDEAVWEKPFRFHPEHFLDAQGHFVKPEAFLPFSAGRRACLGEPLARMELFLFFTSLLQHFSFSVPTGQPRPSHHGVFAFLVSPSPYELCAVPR
Cytochrome P450 2C9, sequence (P11712 whole entry): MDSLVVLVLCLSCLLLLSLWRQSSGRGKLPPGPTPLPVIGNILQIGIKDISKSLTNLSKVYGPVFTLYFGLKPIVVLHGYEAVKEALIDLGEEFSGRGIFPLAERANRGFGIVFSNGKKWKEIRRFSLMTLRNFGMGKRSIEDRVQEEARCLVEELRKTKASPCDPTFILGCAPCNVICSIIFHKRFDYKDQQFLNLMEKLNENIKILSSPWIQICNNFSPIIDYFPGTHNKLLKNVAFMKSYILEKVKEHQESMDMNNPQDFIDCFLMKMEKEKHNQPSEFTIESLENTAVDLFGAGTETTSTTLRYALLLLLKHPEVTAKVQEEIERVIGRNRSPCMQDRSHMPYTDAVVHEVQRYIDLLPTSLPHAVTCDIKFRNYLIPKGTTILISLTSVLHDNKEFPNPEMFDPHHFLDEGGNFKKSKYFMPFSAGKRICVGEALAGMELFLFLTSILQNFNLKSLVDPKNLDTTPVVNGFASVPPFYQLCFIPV
Cytochrome P450 3A4, sequence (P08684 whole entry): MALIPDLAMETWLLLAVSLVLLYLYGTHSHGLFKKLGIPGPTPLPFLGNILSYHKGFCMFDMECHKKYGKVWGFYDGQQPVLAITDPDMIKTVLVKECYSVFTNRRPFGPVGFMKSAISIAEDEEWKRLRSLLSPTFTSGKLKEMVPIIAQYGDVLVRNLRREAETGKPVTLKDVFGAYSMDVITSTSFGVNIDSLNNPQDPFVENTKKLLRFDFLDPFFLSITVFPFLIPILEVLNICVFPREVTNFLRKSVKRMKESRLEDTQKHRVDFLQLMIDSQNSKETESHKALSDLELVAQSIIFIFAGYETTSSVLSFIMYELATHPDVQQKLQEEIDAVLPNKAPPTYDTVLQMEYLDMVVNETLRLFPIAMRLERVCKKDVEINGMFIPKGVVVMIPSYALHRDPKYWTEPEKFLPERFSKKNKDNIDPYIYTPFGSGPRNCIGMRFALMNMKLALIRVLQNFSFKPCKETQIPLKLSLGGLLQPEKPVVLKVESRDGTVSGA

## Cn1ncc(C(=O)N[C@@H](Cc2ccc(OC(F)(F)F)c(Cl)c2)C(=O)NC2(C#N)CC2)n1
[1]
  IC50: 40 nM
Cytochrome P450 2D6
  IC50: 6000 nM
[2]
  half-life: 1.52 h
[3]
  solubility: 53 µg/mL (≈ 116 µM)
L6
  IC50: > 10000 nM
[4]
  logD at 100 µM: 3.09
Cytochrome P450 3A4
  IC50: > 50000 nM
[5]
  fraction unbound: 0.226
[6]
  microsomal CLint at 2 µM: < 10 µL/min/mg
Cytochrome P450 2C9
  IC50: > 50000 nM
[7]
  microsomal CLint at 2 µM: < 10 µL/min/mg
[8]
  Activity: 53.6%
Procathepsin L
  Ki: 15 nM
[9]
  Ratio Ki: 0.7
[10]
  Vd: 2.7 L/kg
Rhodesain
  Ki: 23 nM
[11]
  Papp at 15 h: 0.12 ×10⁻⁶ cm/s
[12]
  clearance: 22.8 mL/min/kg

## CC(C)(C)n1ncc(C(=O)N[C@@H](Cc2ccc(OC(F)(F)F)c(Cl)c2)C(=O)NC2(C#N)CC2)n1
[1]
  IC50: 4 nM
Cytochrome P450 2D6
  IC50: 500 nM
[3]
  solubility: 0.9 µg/mL (≈ 1.8 µM)
L6
  IC50: 7630 nM
[13]
  selectivity ratio: 1900
[4]
  logD at 100 µM: 4.87
[14]
  Vd: 1.7 L/kg
Cytochrome P450 3A4
  IC50: > 50000 nM
[6]
  microsomal CLint at 2 µM: < 10 µL/min/mg
[15]
  clearance: 17 mL/min/kg
Cytochrome P450 2C9
  IC50: 5000 nM
[7]
  microsomal CLint at 2 µM: 17 µL/min/mg
Procathepsin L
  Ki: 8 nM
[9]
  Ratio Ki: 0.3
[16]
  half-life: 1.3 h
Rhodesain
  Ki: 31 nM
[11]
  Papp at 15 h: 2.86 ×10⁻⁶ cm/s

## N#CC1(NC(=O)[C@H](Cc2ccc(OC(F)(F)F)c(Cl)c2)NC(=O)c2cnn(-c3ccccc3)n2)CC1
[1]
  IC50: 5 nM
[17]
  IC50: 462 nM
[3]
  solubility: < 0.3 µg/mL
L6
  IC50: 17900 nM
[13]
  selectivity ratio: 3580
Procathepsin L
  Ki: 81.7 nM
[9]
  Ratio Ki: 28
Rhodesain
  Ki: 2.9 nM
[18]
  IC50: > 1000 nM
[19]
  IC50: > 1000 nM
[20]
  IC50: 556 nM
[21]
  IC50: > 1000 nM

## CC(C)n1ncc(C(=O)N[C@@H](Cc2ccc(OC(F)(F)F)c(Cl)c2)C(=O)NC2(C#N)CC2)n1
[1]
  IC50: 4 nM
[2]
  half-life: 1.53 h
[3]
  solubility: 4 µg/mL (≈ 8.25 µM)
L6
  IC50: > 10000 nM
[4]
  logD at 100 µM: 4.61
[5]
  fraction unbound: 0.0826
[6]
  microsomal CLint at 2 µM: 11 µL/min/mg
[7]
  microsomal CLint at 2 µM: 26 µL/min/mg
Procathepsin L
  Ki: 4 nM
[9]
  Ratio Ki: 0.2
[10]
  Vd: 3 L/kg
Rhodesain
  Ki: 18 nM
[11]
  Papp at 15 h: 0.138 ×10⁻⁶ cm/s
[12]
  clearance: 32.9 mL/min/kg
